Key:
[1] = target: T1, Peroxisome proliferator-activated receptor alpha (Homo sapiens, UniProt Q07869); test: Effect on human PPARalpha transactivation in 293T cells; type: functional, cell-based
T1 sequence (Q07869 whole entry): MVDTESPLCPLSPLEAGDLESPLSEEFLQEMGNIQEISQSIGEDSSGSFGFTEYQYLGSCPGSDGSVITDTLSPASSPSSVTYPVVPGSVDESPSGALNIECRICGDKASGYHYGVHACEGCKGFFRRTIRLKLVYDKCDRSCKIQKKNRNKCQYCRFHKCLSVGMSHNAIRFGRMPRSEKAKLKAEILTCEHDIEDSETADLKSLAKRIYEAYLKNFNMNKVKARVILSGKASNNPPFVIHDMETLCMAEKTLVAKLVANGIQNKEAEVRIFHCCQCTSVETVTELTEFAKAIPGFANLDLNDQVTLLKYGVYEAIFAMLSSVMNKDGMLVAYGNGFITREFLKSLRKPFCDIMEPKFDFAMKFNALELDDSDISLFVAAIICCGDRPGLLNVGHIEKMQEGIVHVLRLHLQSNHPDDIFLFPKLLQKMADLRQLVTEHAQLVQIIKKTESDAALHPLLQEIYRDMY
Summary of the method: (§1)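 293T cells transfected for 6 h (Fugene6) with a GAL4 DNA-binding domain–PPAR ligand-binding domain fusion plasmid and pG5-Luc reporter (5 GAL4-binding sites, TATA box, firefly luciferase). Compounds were then added at 1× final concentration in 1% DMSO for 18-20 h at 37 °C. Cells were lysed with Britelite for luciferase read-out.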

[2] = target: T2, Peroxisome proliferator-activated receptor gamma (Homo sapiens, UniProt P37231); test: Effect on human PPARgamma transactivation in 293T cells; type: functional, cell-based
T2 sequence (P37231 whole entry): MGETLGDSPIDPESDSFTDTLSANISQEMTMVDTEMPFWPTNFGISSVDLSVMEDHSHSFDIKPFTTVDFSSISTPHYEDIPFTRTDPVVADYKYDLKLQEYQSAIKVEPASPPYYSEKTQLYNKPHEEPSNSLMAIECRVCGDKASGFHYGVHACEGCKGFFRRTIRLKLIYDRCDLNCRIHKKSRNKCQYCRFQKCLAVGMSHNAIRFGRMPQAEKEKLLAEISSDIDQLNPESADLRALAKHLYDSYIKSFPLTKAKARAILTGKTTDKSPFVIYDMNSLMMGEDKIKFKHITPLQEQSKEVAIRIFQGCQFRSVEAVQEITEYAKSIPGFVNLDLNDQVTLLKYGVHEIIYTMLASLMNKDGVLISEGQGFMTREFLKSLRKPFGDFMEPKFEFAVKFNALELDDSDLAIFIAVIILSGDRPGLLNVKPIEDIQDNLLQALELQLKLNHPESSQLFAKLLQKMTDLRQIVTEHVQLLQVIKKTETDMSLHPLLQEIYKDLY

[3] = target: T3, Peroxisome proliferator-activated receptor delta (Homo sapiens, UniProt Q03181); test: Effect on human PPARdelta transactivation in 293T cells; type: functional, cell-based
T3 sequence (Q03181 whole entry): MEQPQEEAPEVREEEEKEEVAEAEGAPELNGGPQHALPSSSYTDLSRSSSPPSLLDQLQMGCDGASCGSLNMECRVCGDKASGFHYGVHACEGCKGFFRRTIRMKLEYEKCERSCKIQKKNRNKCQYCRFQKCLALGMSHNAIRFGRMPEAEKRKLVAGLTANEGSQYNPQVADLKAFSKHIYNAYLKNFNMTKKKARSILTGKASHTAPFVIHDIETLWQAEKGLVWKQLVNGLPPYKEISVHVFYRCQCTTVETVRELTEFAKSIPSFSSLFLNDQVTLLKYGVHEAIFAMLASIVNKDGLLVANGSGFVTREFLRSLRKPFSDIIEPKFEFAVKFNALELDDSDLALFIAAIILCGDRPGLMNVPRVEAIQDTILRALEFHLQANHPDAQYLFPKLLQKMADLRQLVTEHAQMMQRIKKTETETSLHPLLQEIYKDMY

Mus musculus = organism: Mus musculus; test: Stability in mouse liver microsome; type: ADME
Liver microsomes [4] = test: Stability in rat liver microsome; type: ADME
Liver microsomes [5] = test: Stability in human liver microsome; type: ADME
[6] = Bioavailability in mouse at 10 mg/kg, po; type: ADME, organism-based; settings: in vivo
Summary of the method: (§2)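 Mice received a single oral dose of 10 mpk, given as a suspension in 0.5% CMC. Bioavailability, Cmax and half-life were obtained from this pharmacokinetic study.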

[7] = Cmax in mouse at 10 mg/kg, po; type: ADME, organism-based; parameters: dose 10 mg/kg, route oral; settings: in vivo; summary of the method: as §2
[8] = Half life in mouse at 10 mg/kg, po; type: ADME, organism-based; parameters: dose 10 mg/kg, route oral; settings: in vivo; summary of the method: as §2
[9] = target: T4, Peroxisome proliferator-activated receptor gamma (Homo sapiens) (UniProt P37231); test: Effect on human PPARgamma transactivation in 293T cells relative to rosiglitazone; type: functional, cell-based; summary of the method: as §1
T4 sequence (whole entry): T2 sequence (P37231 whole entry)

Row | SMILES | EC50 [1] [nM] | EC50 [2] [nM] | EC50 [3] [nM] | further results
1 | Cc1cc(OCc2cc(-c3ccc(C(F)(F)F)cc3)cc(-c3ccc(C(F)(F)F)cc3)c2)ccc1OCC(=O)O | > 10000 | > 10000 | 10 | Stability (Mus musculus): Stable; Stability (Liver microsomes [4]): Stable; Stability (Liver microsomes [5]): Stable; bioavailability [6]: > 50%; Cmax [7]: > 4 µM; half-life [8]: 3 h
2 | COc1ccc(-c2cc(COc3ccc(OCC(=O)O)c(C)c3)cc(-c3ccc(OC)cc3)c2)cc1 | > 10000 | > 10000 | 350 | 
3 | COc1ccc(-c2ccc(COc3ccc(OCC(=O)O)c(C)c3)cc2-c2ccc(OC)cc2)cc1 | > 10000 | > 10000 | > 10000 | 
4 | CC(C)(Oc1ccc(OCc2cc(-c3ccc(C(F)(F)F)cc3)cc(-c3ccc(C(F)(F)F)cc3)c2)cc1)C(=O)O | 730 | 370 | 50 | 
5 | O=C(O)COc1ccc(OCc2cc(-c3ccc(C(F)(F)F)cc3)cc(-c3ccc(C(F)(F)F)cc3)c2)cc1 | 1640 | > 10000 | 110 | 
6 | COc1ccc(-c2cc(COc3ccc(OCC(=O)O)c(C)c3)cc(-c3ccc(C(F)(F)F)cc3)c2)cc1 | > 10000 | > 10000 | 70 | 
7 | O=C(O)COc1ccc(OCc2cc(-c3ccccc3)cc(-c3ccccc3)c2)cc1 | > 10000 | 1200 | 970 | 
8 | Cc1cc(OCc2cc(-c3ccc(N(C)C)cc3)cc(-c3ccc(N(C)C)cc3)c2)ccc1OCC(=O)O | > 10000 | > 10000 | 490 | 
9 | Cc1cc(OCc2cc(-c3ccc(Cl)cc3)cc(-c3ccc(Cl)cc3)c2)ccc1OCC(=O)O | > 10000 | > 10000 | 110 | 
10 | Cc1cc(OCc2cc(-c3ccc(C(F)(F)F)cc3)nc(-c3ccc(C(F)(F)F)cc3)n2)ccc1OCC(=O)O | > 10000 | > 10000 | 30 | 
11 | Cc1cc(OCc2ccc(-c3ccc(OC(F)(F)F)cc3)c(-c3ccc(OC(F)(F)F)cc3)c2)ccc1OCC(=O)O | > 10000 | > 10000 | > 10000 | 
12 | O=C(O)Cc1ccc(SCc2cc(-c3ccc(C(F)(F)F)cc3)cc(-c3ccc(C(F)(F)F)cc3)c2)c(Cl)c1 | > 10000 | > 10000 | 160 | 
13 | Cc1cc(OCc2nc(-c3ccc(C(F)(F)F)cc3)cc(-c3ccc(C(F)(F)F)cc3)n2)ccc1OCC(=O)O | > 10000 | > 10000 | 40 | 
14 | Cc1cc(OCc2cc(-c3ccc(OC(F)(F)F)cc3)nc(-c3ccc(OC(F)(F)F)cc3)n2)ccc1OCC(=O)O | > 10000 | > 10000 | 40 | Stability (Mus musculus): Stable; Stability (Liver microsomes [4]): Stable; Stability (Liver microsomes [5]): Stable; bioavailability [6]: > 50%; Cmax [7]: > 4 µM; half-life [8]: 3 h
15 | Cc1cc(SCc2cc(-c3ccc(C(F)(F)F)cc3)cc(-c3ccc(C(F)(F)F)cc3)c2)ccc1OCC(=O)O | > 10000 | > 10000 | 30 | 
16 | Cc1cc(OCc2cc(-c3ccc(-c4ccccc4)cc3)cc(-c3ccc(C(F)(F)F)cc3)c2)ccc1OCC(=O)O | > 10000 | > 10000 | 60 | 
17 | Cc1cc(OCc2cc(-c3ccc(OC(F)(F)F)cc3)cc(-c3ccc(C(F)(F)F)cc3)c2)ccc1OCC(=O)O | > 10000 | > 10000 | 60 | 

Second part, led by results:

Row | EC50 [1] [nM] | EC50 [2] [nM] | EC50 [3] [nM] | SMILES | further results
18 | > 10000 | 740 | 560 | Cc1cc(OCc2cc(-c3ccccc3)cc(-c3ccccc3)c2)ccc1OCC(=O)O | Efficacy [9]: 30%
19 | > 10000 | > 10000 | 540 | O=C(O)Cc1ccc(OCc2cc(-c3ccc(C(F)(F)F)cc3)cc(-c3ccc(C(F)(F)F)cc3)c2)c(Cl)c1 | 
20 | > 10000 | > 10000 | 560 | Cc1cc(OCc2cc(-c3ccc(C(F)(F)F)cc3)cc(-c3cccc(C(F)(F)F)c3)c2)ccc1OCC(=O)O | 
21 | > 10000 | > 10000 | 30 | Cc1cc(OCc2cc(-c3ccc(OC(F)(F)F)cc3)cc(-c3ccc(OC(F)(F)F)cc3)c2)ccc1OCC(=O)O | 
22 | > 10000 | > 10000 | 110 | COc1ccc(-c2cc(-c3ccc(OC)cc3)nc(COc3ccc(OCC(=O)O)c(C)c3)n2)cc1 | 
23 | > 10000 | > 10000 | 90 | Cc1cc(OCc2nc(-c3ccc(OC(F)(F)F)cc3)cc(-c3ccc(OC(F)(F)F)cc3)n2)ccc1OCC(=O)O | 
24 | > 10000 | > 10000 | > 10000 | Cc1cc(OCc2ccc(-c3ccc(C(F)(F)F)cc3)c(-c3ccc(C(F)(F)F)cc3)n2)ccc1OCC(=O)O | 
25 | > 10000 | > 10000 | 70 | Cc1ccc(-c2cc(COc3ccc(OCC(=O)O)c(C)c3)cc(-c3ccc(C(F)(F)F)cc3)c2)cc1 | 
26 | > 10000 | > 10000 | 210 | COc1ccc(-c2cc(COc3ccc(OCC(=O)O)c(C)c3)nc(-c3ccc(OC)cc3)n2)cc1 | 
27 | 3330 | > 10000 | 70 | Cc1cc(OCC(=O)O)ccc1OCc1cc(-c2ccc(C(F)(F)F)cc2)cc(-c2ccc(C(F)(F)F)cc2)c1 | 

Reference: ChEMBL document CHEMBL1147714, “1,3,5-Trisubstituted aryls as highly selective PPARdelta agonists” (Bioorg Med Chem Lett, 2006)
